This is an account of results in ChEMBL document CHEMBL1138815, “Synthesis, structure-activity relationships, and in vivo properties of 3,4-dihydro-1H-pyrido[2,3-b]pyrazin-2-ones as corticotropin-releasing factor-1 receptor antagonists” (J Med Chem, 2004).

Series [1] deals with T1, Corticotropin-releasing factor receptor 1 (Rattus norvegicus, UniProt P35353).
T1 sequence (P35353 whole entry): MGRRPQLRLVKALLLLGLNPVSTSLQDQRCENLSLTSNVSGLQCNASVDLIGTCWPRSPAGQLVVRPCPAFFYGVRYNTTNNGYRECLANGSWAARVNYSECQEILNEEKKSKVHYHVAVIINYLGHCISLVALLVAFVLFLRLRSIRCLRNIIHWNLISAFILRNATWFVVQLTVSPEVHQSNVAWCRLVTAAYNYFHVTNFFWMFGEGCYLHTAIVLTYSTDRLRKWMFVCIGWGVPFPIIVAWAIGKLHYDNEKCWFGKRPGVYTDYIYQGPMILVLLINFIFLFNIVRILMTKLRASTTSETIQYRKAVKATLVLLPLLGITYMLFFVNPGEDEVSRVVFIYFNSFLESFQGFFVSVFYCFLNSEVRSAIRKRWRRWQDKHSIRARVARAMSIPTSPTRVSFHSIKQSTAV
Kind of series: (§1) Inhibition of [125I]ovine-CRF binding to corticotropin releasing factor receptor 1. In a few lines:
(§2)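 CRF1 source is rat frontal cortex membranes (25 µg/well), washed by homogenization and 32000g spins. Incubated with 150 pM [125I]ovine-CRF for 2 h at 21 °C in 50 mM Hepes pH 7.0 with MgCl2, EGTA, protease inhibitors, Triton X-100, bacitracin and ovalbumin. Separated by filtration on PEI-treated GF/B filters and gamma counted. Nonspecific binding defined with 1 µM DMP696.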

Series [2] addresses T2, Corticotropin-releasing factor receptor 1 (Homo sapiens, UniProt P34998).
T2 sequence (P34998 whole entry): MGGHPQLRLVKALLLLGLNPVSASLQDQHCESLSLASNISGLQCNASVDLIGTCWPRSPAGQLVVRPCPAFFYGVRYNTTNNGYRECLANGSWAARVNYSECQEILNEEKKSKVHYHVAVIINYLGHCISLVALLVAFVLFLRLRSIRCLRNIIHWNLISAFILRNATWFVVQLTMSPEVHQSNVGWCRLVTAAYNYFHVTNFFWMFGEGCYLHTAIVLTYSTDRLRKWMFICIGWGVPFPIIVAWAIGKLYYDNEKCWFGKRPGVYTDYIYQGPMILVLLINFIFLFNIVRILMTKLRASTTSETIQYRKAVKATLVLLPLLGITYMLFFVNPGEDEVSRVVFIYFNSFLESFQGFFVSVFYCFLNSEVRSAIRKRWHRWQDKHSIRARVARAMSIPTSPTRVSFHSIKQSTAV
The series is described as §1. In a few lines: as §2

Series [3] is described as follows: Volume of distribution in Beagle dogs. The conditions noted are these: dog, in vivo. Format: ADME, organism-based, Canis lupus familiaris. The method in brief: (§3)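 Beagle dogs dosed iv at 1.0 mg/kg (n = 2) in propylene glycol:water:N,N-dimethylacetamide 80:10:10, or po at 5.0 mg/kg (n = 2) in Labrafil:ethanol:Tween 80 85:10:5. Blood drawn by jugular venipuncture at 0–24 h (iv from 0.1 h, po from 0.5 h). Plasma stored at -20 °C, levels measured by LC/MS/MS.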

Series [4] addresses T3, Corticotropin-releasing factor receptor 1 (Rattus norvegicus) (UniProt P35353).
T3 sequence (whole entry): T1 sequence (P35353 whole entry)
Kind of series: Percent occupancy of corticotropin releasing factor receptor 1 in defensive withdrawal model in rats after oral administration; Dose 10 mg/kg. It counts as organism-based. On the set-up: dose 10 mg/kg. The conditions noted are these: at 10 mg/kg. In a few lines: (§4)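 After oral dosing at 1, 3 or 10 mg/kg in the defensive withdrawal rats, CRF1 occupancy in parietal cortex measured by ex vivo autoradiography; n = 5.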

Series [5] in a line: Bioavailability in Beagle dogs. It counts as ADME, organism-based, Canis lupus familiaris. The conditions noted are these: dog, in vivo, read-out: Bioavailabiility. In a few lines: as §3
Series [6] can be described thus: Mean total plasma concentration was determined in the defensive withdrawal model of rats after oral administration; Dose 10 mg/kg. It counts as ADME, organism-based. Further details: dose 10 mg/kg, route oral. The conditions noted are these: rat, in vivo, read-out: Mean total plasma concentration.
A short description of series [7]: Mean free plasma concentration was determined in the defensive withdrawal model of rats after oral administration; Dose 10 mg/kg. Format: ADME, organism-based. Further details: dose 10 mg/kg, route oral. The following applies: rat, in vivo.
Series [8] is described as follows: Mean free plasma concentration was determined in the defensive withdrawal model of rats after oral administration; Dose 3 mg/kg. It counts as ADME, organism-based. Further details: dose 3 mg/kg, route oral. The conditions noted are these: rat, in vivo.
Series [9] can be described thus: Clearance in Beagle dogs. Format: ADME, organism-based, Canis lupus familiaris. The conditions noted are these: dog, in vivo. In a few lines: as §3
Series [10] addresses T4, Adenosine receptor A3 (Homo sapiens) (UniProt P0DMS8).
T4 sequence (whole entry): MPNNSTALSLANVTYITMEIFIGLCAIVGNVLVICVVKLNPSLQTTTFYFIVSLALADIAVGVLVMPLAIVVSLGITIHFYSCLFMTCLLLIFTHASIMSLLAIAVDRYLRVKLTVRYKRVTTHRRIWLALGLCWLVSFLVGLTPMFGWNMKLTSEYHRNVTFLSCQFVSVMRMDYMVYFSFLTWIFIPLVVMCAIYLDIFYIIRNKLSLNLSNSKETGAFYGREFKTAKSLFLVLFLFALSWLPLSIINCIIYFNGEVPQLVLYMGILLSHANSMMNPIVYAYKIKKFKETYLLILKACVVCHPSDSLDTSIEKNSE
Kind of series: Inhibition of Adenosine A3 receptor at 10 uM.

Series [11] addresses Corticotropin releasing factor receptor (Rattus norvegicus, UniProt P47866+P35353). Kind of series: Inhibition of corticotropin releasing factor-induced ACTH release from rat pituitary cells. Format: functional, cell-based. The conditions noted are these: pituitary gland cell. The method in brief: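 Cultured rat pituitary cells stimulated with 0.3 nM CRF, with inhibition of ACTH release measured across a concentration range to give IC50; n = 3.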

In series [12] the target is T3, Corticotropin-releasing factor receptor 1 (Rattus norvegicus). Kind of series: Percent occupancy of corticotropin releasing factor receptor 1 in defensive withdrawal model in rats after oral administration; Dose 1 mg/kg. It counts as functional, organism-based. On the set-up: dose 1 mg/kg. The following applies: at 1 mg/kg. In a few lines:
as §4

The target in series [13] is Vasopressin V1 receptor (Homo sapiens) (UniProt P37288+P47901). Kind of series: Inhibition of Vasopressin V1 receptor at 10 uM. Format: protein assay.
The test system of series [14] is Rattus norvegicus. Kind of series: Percent decrease in exit latency was determined in the defensive withdrawal model of rats after oral administration; Dose 10 mg/kg. It counts as functional. In a few lines:
(§5)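 Male Sprague–Dawley rats (180–300 g) dosed po at 1, 3 or 10 mg/kg in 0.25% methocel suspension, 1 h before testing. Each rat placed in a darkened chamber inside a brightly lit open field; latency to emerge timed. Result expressed as % decrease versus vehicle, n = 8 per dose.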

Series [15] is described as follows: Mean total plasma concentration was determined in the defensive withdrawal model of rats after oral administration; Dose 1 mg/kg. It counts as ADME, organism-based. Further details: dose 1 mg/kg, route oral. The following applies: rat, in vivo, read-out: Mean total plasma concentration.
The subject of series [16] is Rattus norvegicus. Kind of series: Percent decrease in exit latency was determined in the defensive withdrawal model of rats after oral administration; Dose 3 mg/kg. It counts as functional. In a few lines:
as §5

For series [17], the target named is Cannabinoid receptor 1 (Homo sapiens) (UniProt P21554). Kind of series: Inhibition of Cannabinoid receptor 1 at 10 uM.
Series [18] deals with T3, Corticotropin-releasing factor receptor 1 (Rattus norvegicus). Kind of series: Percent occupancy of corticotropin releasing factor receptor 1 in defensive withdrawal model in rats after oral administration; Dose 3 mg/kg. Further details: dose 3 mg/kg. Format: organism-based. The following applies: at 3 mg/kg. The method in brief:
as §4

Series [19] deals with Rattus norvegicus. Kind of series: Percent decrease in exit latency was determined in the defensive withdrawal model of rats after oral administration; Dose 1 mg/kg. It counts as functional. In a few lines:
as §5

Series [20] is described as follows: Half life in Beagle dogs. Format: ADME, Canis lupus familiaris. The conditions noted are these: dog, in vivo. In a few lines: as §3
The nature of series [21]: Mean total plasma concentration was determined in the defensive withdrawal model of rats after oral administration; Dose 3 mg/kg. It counts as ADME, organism-based. Further details: dose 3 mg/kg, route oral. The following applies: rat, in vivo, read-out: Mean total plasma concentration.
A short description of series [22]: Mean free plasma concentration was determined in the defensive withdrawal model of rats after oral administration; Dose 1 mg/kg. The following applies: rat, in vivo. Format: ADME, organism-based. On the set-up: dose 1 mg/kg, route oral.

Chain of Vasopressin V1 receptor (Homo sapiens) (P37288 whole entry, looked up): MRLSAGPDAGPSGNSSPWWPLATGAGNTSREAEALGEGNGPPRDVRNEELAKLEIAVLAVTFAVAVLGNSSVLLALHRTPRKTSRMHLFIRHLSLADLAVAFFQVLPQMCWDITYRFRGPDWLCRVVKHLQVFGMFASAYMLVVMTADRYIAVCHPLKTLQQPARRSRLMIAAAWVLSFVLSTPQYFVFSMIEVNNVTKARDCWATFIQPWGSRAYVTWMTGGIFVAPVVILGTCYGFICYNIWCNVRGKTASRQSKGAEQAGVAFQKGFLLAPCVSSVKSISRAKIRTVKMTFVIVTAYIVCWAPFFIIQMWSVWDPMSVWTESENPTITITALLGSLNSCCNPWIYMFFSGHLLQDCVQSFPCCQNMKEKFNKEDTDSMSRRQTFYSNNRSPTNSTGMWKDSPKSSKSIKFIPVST
Chain of Vasopressin V1 receptor (Homo sapiens) (P47901 whole entry, looked up): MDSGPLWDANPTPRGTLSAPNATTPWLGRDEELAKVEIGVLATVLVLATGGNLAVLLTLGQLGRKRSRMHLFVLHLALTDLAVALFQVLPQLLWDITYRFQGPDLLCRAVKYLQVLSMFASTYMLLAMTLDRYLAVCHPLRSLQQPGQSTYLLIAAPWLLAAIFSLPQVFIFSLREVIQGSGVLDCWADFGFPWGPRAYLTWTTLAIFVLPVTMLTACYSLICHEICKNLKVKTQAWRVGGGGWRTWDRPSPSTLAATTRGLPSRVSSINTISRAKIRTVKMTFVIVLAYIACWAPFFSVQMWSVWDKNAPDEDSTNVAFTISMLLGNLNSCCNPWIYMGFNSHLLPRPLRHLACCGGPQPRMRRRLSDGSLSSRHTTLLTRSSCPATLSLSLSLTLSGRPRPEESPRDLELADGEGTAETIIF
Chain of Cannabinoid receptor 1 (Homo sapiens) (P21554 whole entry): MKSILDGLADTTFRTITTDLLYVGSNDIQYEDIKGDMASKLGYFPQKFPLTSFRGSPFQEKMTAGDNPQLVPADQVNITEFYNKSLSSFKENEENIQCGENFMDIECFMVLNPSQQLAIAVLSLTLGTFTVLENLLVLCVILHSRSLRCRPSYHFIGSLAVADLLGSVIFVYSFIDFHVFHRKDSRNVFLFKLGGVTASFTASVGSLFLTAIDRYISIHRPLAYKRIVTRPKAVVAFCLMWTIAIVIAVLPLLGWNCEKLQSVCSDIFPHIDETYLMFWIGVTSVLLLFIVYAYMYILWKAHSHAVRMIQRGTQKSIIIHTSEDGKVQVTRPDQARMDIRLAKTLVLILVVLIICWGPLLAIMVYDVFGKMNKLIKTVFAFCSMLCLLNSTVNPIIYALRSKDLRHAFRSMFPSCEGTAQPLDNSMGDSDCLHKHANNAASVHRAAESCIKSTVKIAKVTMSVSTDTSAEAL

The IC50 is the concentration that inhibits the measured activity by half. A low value points to greater potency. Turning to `CCCN(CCOC)c1cc(C)nc2c1NC(=O)CN2c1ccc(C(C)C)cc1Cl`, the IC50 in [1] is 2.6 nM.
On the same count and under the same terms, the result for `CCCN(CCC)c1cc(C)nc2c1NC(=O)CN2c1ccc(C#N)cc1Cl` reads 1.2 nM; that for `CCCCN(CC)c1cc(C)nc2c1NC(=O)CN2c1ccccc1Br`, 7.1 nM; that for `CCCCNc1cc(C)nc2c1NC(=O)CN2c1ccc(OC)cc1Cl`, over 1000 nM.
In series [1], `CCCCN(CC)c1cc(C)nc2c1NC(=O)CN2c1ccc(OC)cc1Cl` showed an IC50 of 0.3 nM.
On the same count and under the same terms, in the case of `CCCN(CC1CCC1)c1cc(C)nc2c1NC(=O)CN2c1ccc(C#N)cc1Cl` it was 1.8 nM; in that of `CCCCN(CC)c1cc(C)nc2c1NC(=O)CN2c1c(Cl)cc(C#N)cc1Cl`, 3.3 nM; in that of `CCC(CC)Nc1cc(C)nc2c1NC(=O)CN2c1ccc(Cl)cc1Cl`, 198 nM.
For orientation: Ki means the dissociation constant of the complex between target and ligand, obtained from inhibition or displacement. A higher Ki goes with a looser hold on the target. `CCCCN(CC)c1cc(C)nc(N(CC)c2ccc(C(C)C)cc2Br)n1` returned a Ki in series [2] of 18 nM.
For `CCN(CCCS(C)(=O)=O)c1cc(C)nc2c1NC(=O)CN2c1ccc(C(C)C)cc1Br`, the 50% inhibitory concentration (IC50) in series [1] is 305 nM.
Still for that read-out and setting: the result for `CCCCN(CC)c1cc(C)nc2c1NC(=O)CN2c1ccc(Cl)cc1C#N` reads 10 nM; that for `CCN(CC1CCCO1)c1cc(C)nc2c1NC(=O)CN2c1ccc(C(C)C)cc1Br` (stereo unspecified), 4.1 nM.
Same read-out and setting: in the case of `CCCCN(CC)c1cc(C)nc2c1NC(=O)CN2c1ccc(C(C)C)cc1` it was 49 nM.
The same measure, in the same setting: in the case of `CCN(c1cc(C)nc2c1NC(=O)CN2c1cc(F)c(OC)cc1Cl)C(C)C` it was 1.5 nM; in that of `CCCCN(CC)c1cc(C)nc2c1NC(=O)CN2c1ccc(OC)cc1C`, 0.92 nM.
In turn, `CCCCN(CC)c1cc(C)nc2c1NC(=O)CN2c1ccc(C(C)C)cc1Br` came in with an IC50 in [1] of 0.7 nM. This IC50 and that of the compound before are within 1.5-fold of each other.
Regarding `COCCN(CCOC)c1cc(C)nc2c1NC(=O)CN2c1ccc(C(C)C)cc1Cl`, in series [1], the IC50 came out at 18 nM.
In series [1], `CCCCN(CC)c1cc(C)nc2c1NC(=O)CN2c1ccc(OC)nc1C` showed an IC50 of 4.2 nM.
In turn, `Cc1cc(N2CCOCC2)c2c(n1)N(c1ccc(C(C)C)cc1Br)CC(=O)N2` had a half-inhibitory concentration (IC50) in series [1] of 126 nM. Against the preceding compound, the IC50 is about 30-fold higher.
For the compound `CCCCN(CC)c1cc(C)nc2c1NC(=O)CN2c1ccc(C#N)cc1Cl`, in [1], the IC50 amounted to 2.2 nM.
As usually defined, the inhibition is the percentage by which the read-out fell short of the control. High values mean strong suppression, low ones little suppression. On to `CCCCN(CC)c1cc(C)nc2c1NC(=O)CN2c1ccc(OC)nc1OC`, for which, in series [3], the Volume of distribution worked out at 40.6 L/kg. Also, the figures for the Occupancy in series [4], in [12] and in [18] were 59%, 17% and 23%, respectively. The bioavailability in series [5] was 24%. In addition, the concentration is 61.5 nM in [6], 3.1 nM in series [15] and 21.7 nM in series [21]. In addition, the entries for the “Mean free plasma concentration” value in series [7], in [8] and in series [22] were 1.02 nM, 0.36 nM and 0.05 nM, respectively. Moreover, the Clearance in series [9] was 27.8 mL/min/kg. Further, the inhibition in series [10] came to 49%; in series [13] it was 47%; in [17], 53%. The IC50 in [11] turned out to be 38.7 nM; in series [1], 0.82 nM. For the same compound, the “Decrease in exit latency” value amounted to 81% in series [14], 14% in series [16] and 0% in series [19]. The T1/2 in [20] was determined as 27.6 h.
In series [1], `CCNc1cc(C)nc2c1NC(=O)CN2c1ccc(OC)cc1Cl` registered an IC50 of over 1000 nM.
Regarding `CCCCN(CC)c1cc(C)nc2c1NC(=O)CN2c1ccc(Cl)cc1Cl`, the IC50 in [1] was found to be 0.49 nM.
On the same count and under the same terms, the result for `CCCCN(CC)c1cc(C)nc2c1NC(=O)CN2c1cc(F)c(OC)cc1Cl` reads 0.5 nM.
Consider `CCCCN(CC)c1cc(C)nc2c1NC(=O)CN2c1ccc(C(C)C)cc1Cl`, for which the IC50 in series [1] was 0.91 nM.
On the same count and under the same terms, in the case of `CCN(CCCC#N)c1cc(C)nc2c1NC(=O)CN2c1ccc(OC)cc1C` it was 92 nM.
